Results on 6 molecules are retold here after ChEMBL document CHEMBL1125647, “Synthesis and siderophore and antibacterial activity of N5-acetyl-N5-hydroxy-L-ornithine-derived siderophore-beta-lactam conjugates: iron-transport-mediated drug delivery” (1991).

Holding throughout (type): functional
Assay [1] deals with Shigella flexneri. The assay is described as follows: cell growth was measured against Shigella flexneri SA240 using liquid growth assay at 2 hr. The procedure, abridged:
(§1)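 Overnight cultures diluted 1:500 into Luria broth containing EDDA 10 μg/mL, with or without test compound at 100 μg/mL. Turbidity read as absorbance at 650 nm (table heading) at 0, 2 and 8 h. SA240 is an iucD:Tn5 siderophore-deficient derivative of SA100. RW193 is E. coli K12 entA, fhuA-positive. AN193 is entA, fhuA-negative, lacking the ferrichrome receptor.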

The test system of assay [2] is Escherichia coli. The assay can be described thus: cell growth was measured against Escherichia coli AN193 using liquid growth assay at 0h. In outline: as §1
For the next assay, the system named is Pseudomonas. The assay can be described thus: Minimum inhibitory concentration was measured against Pseudomonas X528. In outline: (§2)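 Standard agar dilution method; MICs determined externally by an industrial partner rather than in the authors' lab.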
In assay [3] the test system is Staphylococcus epidermidis. The assay can be described thus: Minimum inhibitory concentration was measured against staphylococcus epidermidis 222. The procedure, abridged:
as §2

In assay [4] the test system is Salmonella. The assay can be described thus: Minimum inhibitory concentration was measured against salmonella 1135. In outline: as §2
In assay [5] the test system is Escherichia coli. The assay is described as follows: Minimum inhibitory concentration was measured against Escherichia coli EC14. In outline:
as §2

Assay [6] concerns Salmonella. The assay is described as follows: Minimum inhibitory concentration was measured against salmonella X514. In outline: as §2
A further assay deals with Streptococcus pneumoniae. The assay is described as follows: Minimum inhibitory concentration was measured against streptococcus pneumonia PARK. The procedure, abridged: as §2
Assay [7] deals with Escherichia coli. The assay can be described thus: cell growth was measured against Escherichia coli AN193 using liquid growth assay at 8 hr. The procedure, abridged:
as §1

Assay [8] deals with Escherichia coli. The assay is described as follows: cell growth was measured against Escherichia coli RW193 using liquid growth assay at 8 hr. The procedure, abridged:
as §1

Assay [9] concerns Escherichia coli. The assay is described as follows: cell growth was measured against Escherichia coli RW193 using liquid growth assay at 2 hr. In outline: as §1
Assay [10] concerns Shigella flexneri. The assay is described as follows: cell growth was measured against Shigella flexneri SA240 using liquid growth assay at 8 hr. In outline:
as §1

The test system of assay [11] is Escherichia coli. The assay can be described thus: cell growth was measured against Escherichia coli RW193 using liquid growth assay at 0h. In outline:
as §1

Assay [12] relates to Escherichia coli. The assay can be described thus: cell growth was measured against Escherichia coli AN193 using liquid growth assay at 2 hr. The procedure, abridged: as §1
Assay [13] has as its system Shigella flexneri. The assay is described as follows: cell growth was measured against Shigella flexneri SA240 using liquid growth assay at 0h. In outline: as §1
Assay [14] relates to Shigella flexneri. The assay is described as follows: The relative ability of compound to promote the growth of Shigella flexneri SA 100, a strain lacking the ability to synthesize siderophores was measured as zone stimulation at concentration of 0.1 mM. In outline: (§3)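 S. flexneri SA100 grown overnight in Luria broth, seeded at 10^8/mL into Luria agar with EDDA (250 μg/mL). Compounds made as 10 mM aqueous stocks, diluted in water to 10, 1 or 0.1 mM. 10 μL applied on sterile paper disks. Incubated 37 °C, 18 h; diameters of growth-stimulation zones measured in mm.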

The subject of assay [15] is Shigella flexneri. The assay can be described thus: The relative ability of compound to promote the growth of Shigella flexneri SA 100, a strain lacking the ability to synthesize siderophores was measured as zone stimulation at concentration of 1 mM. In outline: as §3
Assay [16] has as its system Shigella flexneri. The assay is described as follows: The relative ability of compound to promote the growth of Shigella flexneri SA 100, a strain lacking the ability to synthesize siderophores was measured as zone stimulation at concentration of 10 mM. The procedure, abridged: as §3

The structures appear in SMILES notation. Converted amounts (≈) assume the structure as drawn.

The MIC is the lowest concentration found to suppress growth. Higher therefore signals a less susceptible organism. `CC(=O)N(O)CCC[C@H](NC(=O)[C@H](CCCN(O)C(C)=O)NC(=O)[C@@H](N)CCCN(O)C(C)=O)C(=O)N[C@@H](C(=O)NC1C(=O)N2C(C(=O)O)=C(Cl)CC[C@H]12)c1ccc(O)cc1` (some centres undefined): the Cell growth is listed as 0.107 with Shigella flexneri [1]; 0.001 in the assay with Escherichia coli [2]; 0.691 with Escherichia coli [7]; 1.59 in the assay on Escherichia coli [8]; 0.347 in the assay with Escherichia coli [9]; 0.974 in the assay with Shigella flexneri [10]. Further, the Cell growth in the assay with Escherichia coli [11] is listed as 0.001; in the assay on Escherichia coli [12], 0.019; in the assay with Shigella flexneri [13], 0.001. In addition, the MIC with Pseudomonas is over 128 µg/mL; in assay [3] it was over 128 µg/mL; with Salmonella [4], over 64 µg/mL; in the assay with Escherichia coli [5], over 32 µg/mL; against Salmonella [6], 0.06 µg/mL (≈ 0.068 µM); in the assay on Streptococcus pneumoniae, over 64 µg/mL.

Regarding `CC(=O)N(O)CCC[C@H](NC(=O)[C@H](CCCN(O)C(C)=O)NC(=O)[C@@H](N)CCCN(O)C(C)=O)C(=O)N[C@@H](C(=O)NC1C(=O)N(OCC(=O)O)[C@H]1C)c1ccc(O)cc1` (some centres undefined), the Zone of stimulation in the assay with Shigella flexneri [14] worked out at 0 mm; with Shigella flexneri [15], 16 mm; with Shigella flexneri [16] it was 31 mm.

For `CC(=O)N(O)CCC[C@H](NC(=O)[C@H](CCCN(O)C(C)=O)NC(=O)[C@@H](N)CCCN(O)C(C)=O)C(=O)N[C@@H](C(=O)NC1C(=O)N2C(C(=O)O)=C(Cl)CC[C@H]12)c1ccccc1` (some centres undefined), the MIC against Pseudomonas is over 128 µg/mL; in [3] it was over 128 µg/mL; against Salmonella [4], over 128 µg/mL; against Escherichia coli [5], over 64 µg/mL; in the assay on Salmonella [6] it was 0.125 µg/mL (≈ 0.144 µM); in the assay with Streptococcus pneumoniae it was over 64 µg/mL.

For the molecule `CC(=O)N(O)CCC[C@H](NC(=O)[C@H](CCCN(O)C(C)=O)NC(=O)[C@@H](N)CCCN(O)C(C)=O)C(=O)N[C@@H](C(=O)NC1C(=O)N(OCC(=O)O)[C@H]1C)c1ccccc1` (some centres undefined), the Zone of stimulation came out at 0 mm with Shigella flexneri [14], 12 mm in the assay on Shigella flexneri [15] and 28 mm in the assay on Shigella flexneri [16].

`N[C@@H](C(=O)N[C@@H]1C(=O)N2C(C(=O)O)=C(Cl)CS[C@H]12)c1ccccc1.O` [CEFACLOR]: the MIC was over 128 µg/mL in the assay on Pseudomonas; 2 µg/mL in assay [3]; 1 µg/mL against Salmonella [4]; 1 µg/mL with Escherichia coli [5]; 0.25 µg/mL with Salmonella [6]; 0.5 µg/mL against Streptococcus pneumoniae.

Turning to `N[C@@H](C(=O)N[C@@H]1C(=O)N2C(C(=O)O)=C(Cl)CC[C@H]12)c1ccccc1` [LORACARBEF ANHYDROUS], the MIC against Pseudomonas is over 128 µg/mL; in assay [3], 2 µg/mL (≈ 5.72 µM); against Salmonella [4], 0.5 µg/mL (≈ 1.43 µM); against Escherichia coli [5], 0.5 µg/mL (≈ 1.43 µM); in the assay with Salmonella [6], 0.25 µg/mL (≈ 0.715 µM); in the assay on Streptococcus pneumoniae, 1 µg/mL (≈ 2.86 µM).
